ChEMBL document CHEMBL3867462, “Synthesis and in vitro antikinetoplastid activity of polyamine-hydroxybenzotriazole conjugates” (Bioorg Med Chem, 2017)

What was measured:
Leishmania donovani [1] = assay: Antileishmanial against of Leishmania donovani LV9 axenic amastigotes after 72 hrs by SYBR1 green-based qPCR analysis; assay type: functional; details: LV9, 72 h
Procedure, shortened: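 Axenic amastigotes were grown at 37 °C under 5% CO2, in medium at pH 5.5 containing glucose, glutamine, trypticase peptone, haemin and 20% FBS. Parasite load was read by SYBR green I fluorescence in a qPCR instrument and converted against a standard range of known parasite densities.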

[2] = Selectivity index, ratio of CC50 for mouse RAW 264.7 cells to IC50 for Trypanosoma brucei gambiense FeoITMAP/1893 trypomastigotes; assay type: functional
Procedure, shortened: (§1)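 Selectivity index is the CC50 on RAW 264.7 cells divided by the IC50 on the parasite.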

[3] = test system: Trypanosoma brucei gambiense; assay: Antitrypanosomal against bloostream forms of Trypanosoma brucei gambiense FeoITMAP/1893 trypomastigotes after 72 hrs in the dark by resazurin assay; assay type: functional; details: FeoITMAP/1893, 72 h
Procedure, shortened: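 Bloodstream trypanosomes were seeded at 4×10⁴/mL with compound dilutions in supplemented medium containing NaHCO3, hypoxanthine, bathocuproine, thymidine and 2-mercaptoethanol. Incubation was 72 h.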

[4] = Cytotoxicity against mouse RAW264.7 cells assessed as cell growth inhibition after 72 hrs by Alamar blue dye-based assay; assay type: toxicity
Procedure, shortened: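 RAW 264.7 cells in DMEM with 10% heat-inactivated FBS were seeded at 5×10³ cells/well and incubated 24 h at 37 °C, 5% CO2. The medium was then replaced with fresh DMEM containing compound.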

[5] = Selectivity index, ratio of CC50 for mouse RAW 264.7 cells to IC50 for Leishmania donovani LV9 intramacrophage amastigotes infected in mouse RAW 264.7 cells; assay type: functional; procedure, shortened: as §1
Leishmania donovani [6] = assay: Antileishmanial against of Leishmania donovani LV9 intramacrophage amastigotes infected in mouse RAW 264.7 cells after 48 hrs by SYBR1 green-based qPCR analysis; assay type: functional, cell-based; details: LV9, RAW264.7, 48 h
[7] = Selectivity index, ratio of CC50 for mouse RAW 264.7 cells to IC50 for Leishmania donovani LV9 axenic amastigotes; assay type: functional; procedure, shortened: as §1
[8] = Mixed-type inhibition of Trypanosoma brucei TryR assessed as enzyme-substrate-inhibitor complex using TS2 as substrate in presence of NADPH by Lineweaver-Burk plot analysis
Procedure, shortened: (§2)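 Recombinant T. brucei TryR activity was followed as NADPH consumption at 340 nm with TS2 concentration varied, at 0, 10 and 40 µM inhibitor. Inhibition type and inhibitor constant were derived from Lineweaver–Burk plots.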

Trypanosoma brucei = assay: Inhibition of Trypanosoma brucei TryR using TS2 as substrate at 40 uM in presence of NADPH by spectrophotometric analysis
Procedure, shortened: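 Recombinant T. brucei TryR was screened with inhibitor at 40 µM in assay buffer containing 5% DMSO, at 40 or 100 µM TS2. Activity was followed as NADPH consumption at 340 nm and reported as percent inhibition against DMSO-matched controls.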

[9] = Mixed-type inhibition of Trypanosoma brucei TryR assessed as enzyme-inhibitor complex using TS2 as substrate in presence of NADPH by Lineweaver-Burk plot analysis; procedure, shortened: as §2

## Cl.Cl.NCCCCN(CCCN)C(=O)COn1nnc2ccccc21
Leishmania donovani [1]
  IC50: > 100 µM
[2]
  Ratio CC50/IC50: 4
[3]
  IC50: 25.3 µM
[4]
  CC50 at 72 h: > 100 µM
[5]
  Ratio CC50/IC50: 4
Leishmania donovani [6]
  IC50: 23.4 µM

## CC(C)(C)OC(=O)NCCCN(CCCCNC(=O)COn1nnc2ccccc21)C(=O)OC(C)(C)C
Leishmania donovani [1]
  IC50: > 100 µM
[2]
  Ratio CC50/IC50: 50
[3]
  IC50: 2 µM
[4]
  CC50 at 72 h: > 100 µM
[5]
  Ratio CC50/IC50: 2
Leishmania donovani [6]
  IC50: 41.4 µM

## Cl.NCCCCNC(=O)COn1nnc2ccccc21
Leishmania donovani [1]
  IC50: > 100 µM
[2]
  Ratio CC50/IC50: 11
[3]
  IC50: 9.5 µM
[4]
  CC50 at 72 h: > 100 µM
Leishmania donovani [6]
  IC50: > 100 µM

## CC(C)(C)OC(=O)NCCCNC(=O)COn1nnc2ccccc21
Leishmania donovani [1]
  IC50: > 100 µM
[2]
  Ratio CC50/IC50: 3
[3]
  IC50: 28.8 µM
[4]
  CC50 at 72 h: > 100 µM
[5]
  Ratio CC50/IC50: 2
Leishmania donovani [6]
  IC50: 56.7 µM

## Cl.Cl.Cl.NCCCNCCCCNCCCNC(=O)COn1nnc2ccccc21
Leishmania donovani [1]
  IC50: 10.9 µM
[7]
  Ratio CC50/IC50: 9
[2]
  Ratio CC50/IC50: 7
[3]
  IC50: 13.8 µM
[4]
  CC50 at 72 h: > 100 µM
[5]
  Ratio CC50/IC50: 3
Leishmania donovani [6]
  IC50: 38.6 µM

## NCCCCNCCCN [SPERMIDINE]
Leishmania donovani [1]
  IC50: 8.3 µM
[7]
  Ratio CC50/IC50: 12
[2]
  Ratio CC50/IC50: 29
[3]
  IC50: 3.3 µM
[4]
  CC50 at 72 h: > 100 µM
Leishmania donovani [6]
  IC50: > 100 µM

## CC(C)(C)OC(=O)NCCCN(CCCCN(CCCNC(=O)COn1nnc2ccccc21)C(=O)OC(C)(C)C)C(=O)OC(C)(C)C
Leishmania donovani [1]
  IC50: 27 µM
[7]
  Ratio CC50/IC50: 1.4
[2]
  Ratio CC50/IC50: 10
[3]
  IC50: 3.5 µM
[4]
  CC50 at 72 h: 37.4 µM
[5]
  Ratio CC50/IC50: 1
Leishmania donovani [6]
  IC50: 34.7 µM

## O=C(O)COn1nnc2ccccc21
Leishmania donovani [1]
  IC50: > 100 µM
[3]
  IC50: > 100 µM
[4]
  CC50 at 72 h: > 100 µM
Leishmania donovani [6]
  IC50: > 100 µM

## CCCCCCCCCCCCCCCCOP(=O)([O-])OCC[N+](C)(C)C [MILTEFOSINE]
Leishmania donovani [1]
  IC50: 1.9 µM
[4]
  CC50 at 72 h: > 100 µM
Leishmania donovani [6]
  IC50: 1.5 µM

## CC(C)(C)OC(=O)NCCCCN(CCCNC(=O)OC(C)(C)C)C(=O)COn1nnc2ccccc21
Leishmania donovani [1]
  IC50: 11.5 µM
[7]
  Ratio CC50/IC50: 1
[2]
  Ratio CC50/IC50: 4
[3]
  IC50: 3.2 µM
[4]
  CC50 at 72 h: 12.5 µM
[5]
  Ratio CC50/IC50: 4
Leishmania donovani [6]
  IC50: 3.1 µM

## N=C(N)c1ccc(OCCCCCOc2ccc(C(=N)N)cc2)cc1 [PENTAMIDINE]
[3]
  IC50: 0.0021 µM
[4]
  CC50 at 72 h: > 100 µM

## Cl.Cl.NCCCCNCCCNC(=O)COn1nnc2ccccc21
Leishmania donovani [1]
  IC50: > 100 µM
[7]
  Ratio CC50/IC50: 1.5
[2]
  Ratio CC50/IC50: 1
[8]
  Ki: 16.8 µM
[3]
  IC50: 72 µM
[4]
  CC50 at 72 h: > 100 µM
Trypanosoma brucei
  inhibition: 80%
[9]
  Ki: 6.7 µM
Leishmania donovani [6]
  IC50: > 100 µM

## Cl.NCCCNC(=O)COn1nnc2ccccc21
Leishmania donovani [1]
  IC50: > 100 µM
[3]
  IC50: > 100 µM
[4]
  CC50 at 72 h: > 100 µM
[5]
  Ratio CC50/IC50: 3
Leishmania donovani [6]
  IC50: 29.5 µM

## CC(C)(C)OC(=O)NCCCCN(CCCNC(=O)COn1nnc2ccccc21)C(=O)OC(C)(C)C
Leishmania donovani [1]
  IC50: 60.5 µM
[7]
  Ratio CC50/IC50: 1.6
[2]
  Ratio CC50/IC50: 85
[3]
  IC50: 1.2 µM
[4]
  CC50 at 72 h: > 100 µM
[5]
  Ratio CC50/IC50: 1
Leishmania donovani [6]
  IC50: 67.8 µM

## Cl.Cl.NCCCNCCCCNC(=O)COn1nnc2ccccc21
Leishmania donovani [1]
  IC50: > 100 µM
[7]
  Ratio CC50/IC50: 9
[2]
  Ratio CC50/IC50: 3
[3]
  IC50: 38.7 µM
[4]
  CC50 at 72 h: > 100 µM
Leishmania donovani [6]
  IC50: > 100 µM

## CC(C)(C)OC(=O)NCCCCNC(=O)COn1nnc2ccccc21
Leishmania donovani [1]
  IC50: > 100 µM
[3]
  IC50: > 100 µM
[4]
  CC50 at 72 h: > 100 µM
Leishmania donovani [6]
  IC50: > 100 µM
